According to PMC9233146 (Cell chemical biology, 2022):

Experiments:
[1] = system: iCEC2 choroidal endothelial cells; assay: iCEC2 proliferation assay; type: cell-based, human; conditions: 48 hour treatment
ARPE19 cells [2] = assay: ARPE19 proliferation assay; type: cell-based, human; conditions: 48 hour treatment
HRECs [3] = assay: Scratch wound migration assay; type: cell-based, human; conditions: 8 hour treatment, dose dependent
Method in brief: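 HRECs were grown to confluence in 96-well plates at 37°C, scratched down the well centre with a pipette tip, and treated with test compound. Brightfield images were taken at 8 h. Cells migrating into the scratch were counted manually in six images per treatment and normalised to DMSO. Replicate runs were live-imaged. n=4 technical.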

HRECs [4] = assay: Matrigel-based tube formation assay; type: cell-based, human; conditions: 8 hour treatment, qualitative
Method in brief: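 Matrigel was solidified 20 min at 37°C. HRECs were added at 15,000/well in EGM-2 and dosed with test compound in DMSO. Tubes were watched by brightfield every 2 h and imaged at 8 h. Total tubule length from six images per treatment was normalised to DMSO controls. n=6 technical.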

[5] = system: Human Retinal Endothelial Cell (HREC); assay: HREC proliferation assay; type: cell-based; conditions: 48 hour treatment, qualitative
[6] = molecular target: dopamine D2 receptor DRD2S (Homo sapiens, UniProt P14416); assay: SafetyScan off-target analysis, DRD2S; type: cell-based
Chain of dopamine D2 receptor DRD2S (P14416 1-414 isoform P14416-2): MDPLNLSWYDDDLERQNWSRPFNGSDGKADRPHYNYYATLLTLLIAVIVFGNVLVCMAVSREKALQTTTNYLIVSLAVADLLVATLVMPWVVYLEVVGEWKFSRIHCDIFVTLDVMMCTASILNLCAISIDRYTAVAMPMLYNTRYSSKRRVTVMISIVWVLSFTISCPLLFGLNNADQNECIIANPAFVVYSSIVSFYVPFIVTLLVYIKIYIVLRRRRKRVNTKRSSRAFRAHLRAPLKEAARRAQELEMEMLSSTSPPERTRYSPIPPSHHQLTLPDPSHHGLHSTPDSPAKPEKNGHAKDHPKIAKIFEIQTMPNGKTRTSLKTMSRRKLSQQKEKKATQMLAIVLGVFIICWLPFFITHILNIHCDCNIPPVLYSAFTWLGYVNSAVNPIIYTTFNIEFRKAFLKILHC

recombinant FECH [7] = molecular target: T1, recombinant FECH (Homo sapiens, UniProt P22830); assay: 4e-FECH enzyme kinetic analysis; type: biochemical; conditions: vs. substrate mesoporphyrin IX; Vmax consistent, KM increased
T1 sequence (P22830 55-423): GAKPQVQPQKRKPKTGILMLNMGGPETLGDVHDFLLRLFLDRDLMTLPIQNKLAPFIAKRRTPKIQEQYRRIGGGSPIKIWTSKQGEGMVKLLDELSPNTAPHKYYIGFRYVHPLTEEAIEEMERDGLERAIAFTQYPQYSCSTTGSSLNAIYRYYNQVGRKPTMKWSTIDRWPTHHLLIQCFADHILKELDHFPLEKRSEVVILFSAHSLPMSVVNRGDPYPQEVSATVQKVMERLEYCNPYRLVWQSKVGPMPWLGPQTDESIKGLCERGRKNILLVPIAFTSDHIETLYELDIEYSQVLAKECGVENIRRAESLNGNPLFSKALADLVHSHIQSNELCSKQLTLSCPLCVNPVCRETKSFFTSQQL

[8] = system: FECH activity in HRECs (PPIX accumulation); assay: Protoporphyrin IX buildup assay; type: cell-based, human; conditions: highest dose, co-treated with 5-ALA, 3 hour treatment, vs. DMSO
recombinant FECH [9] = molecular target: T1, recombinant FECH; assay: FECH enzymatic activity assay; type: biochemical; conditions: for inhibitory activity against recombinant FECH: qualitative
[10] = system: choroidal neovascularization
[11] = system: COXIV subunit I expression in HRECs; assay: Immunoblot for hemoprotein COXIV subunit I; type: cell-based, human; conditions: 16 hours, dose dependent (10, 30 or 100 μM)
Method in brief: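 HRECs were treated 16 h with test compound (10, 30 or 100 μM), a reference FECH inhibitor (10 μM) or DMSO. Arms were: 6 h pretreatment with 100 μM succinylacetone or water, or after treatment, medium replaced by EBM-2 with 0.2% serum and 10 μM hemin. Lysate protein (40 μg) was run on 12% SDS-PAGE and PVDF, probed with anti-COX4I1 (1:1000) and β-actin (1:2000). n=3 biological.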

HRECs [12] = assay: In vitro apoptosis assays; type: cell-based, human; conditions: 16 hour treatment, 10, 30 and 100 μM
Method in brief: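 HRECs on coated chamber slides, 70% confluent, were treated 16 h with vehicle, test compound (10, 30, 100 μM), or positive controls (1 μM staurosporine for caspase, 10 μM DNase I for TUNEL). After 4% PFA fixation: Triton permeabilisation, anti-cleaved caspase-3 (1:200, overnight, 4°C), fluorescent secondary and Hoechst; or a Click-iT TUNEL kit. Stained cells were counted as % of nuclei in three 40x fields. Three biological repeats.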

PPIX and heme in HRECs = assay: Porphyrin and heme analysis; type: cell-based, human; conditions: 30 μM 4e ± 1 mM 5-ALA
Method in brief: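 HRECs were grown to 80% confluence and serum-starved overnight. Cells received DMSO or 30 μM test compound for 1 h, then 1 mM 5-ALA or water for a further 2 h. They were pelleted in cold PBS and frozen. Heme and porphyrins were quantified by a core facility following its posted protocols. n=3.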

HRECs [13] = conditions: ref Basavarajappa et al., 2017; cited from earlier work
[14] = system: Human Retinal Endothelial Cell (HREC); conditions: HRECs; ref Basavarajappa et al., 2017; cited from earlier work
HRECs [15] = conditions: ref Basavarajappa et al., 2017; cited from earlier work; remark: listed apart in the source
ARPE19 cells [16] = conditions: ref Basavarajappa et al., 2017; cited from earlier work
[17] = recombinant FECH activity assay

CC(C)(C)c1ccc(-c2nc3[nH]c(CNc4ccc5ccccc5n4)cc(=O)n3n2)cc1 [4e, 2-(4-(tert-Butyl)phenyl)-5-((quinolin-2-ylamino)methyl)-[1,2,4]triazolo[1,5-a]pyrimidin-7(4H)-one]
proliferation of iCEC2 cells [1]: more potent than NMPP
antiproliferative effect on ARPE19 cells (ARPE19 cells [2]): did not have a substantial antiproliferative effect
HREC migration (HRECs [3]): blocked the migration ability
HREC tube formation (HRECs [4]): blocked tube formation of HRECs
HREC proliferation (antiproliferative effect) [5]: anti-proliferative
EC50 [6]: 98 µM
mode of inhibition (recombinant FECH [7]): competitive inhibition
PPIX accumulation in HRECs [8]: statistically significant PPIX accumulation
inhibitory activity against recombinant FECH (recombinant FECH [9]): showed inhibitory activity
IC50 value (range in words) (recombinant FECH [9]; [17]): high nanomolar range
ocular toxicity (fundus images, OCT) ([10]; day 0, 7 and 14 after laser, intravitreal): no obvious signs of toxicity
decrease in lesion volume (agglutinin and GS-IB4 signal, choroidal flat mounts) ([10]; day 14, both tested doses (50 and 100 μM intravitreal)): > 50%
OCT lesion volume relative to control ([10]; day 14, final intravitreal concentrations of 50 μM as well as 100 μM): significantly reduced
leakage on fluorescein angiography (FA) ([10]; day 14, qualitative): smaller
COXIV subunit I levels in HRECs [11]: decreased COXIV levels
apoptosis in HRECs (cleaved caspase-3, TUNEL) (HRECs [12]): did not lead to apoptosis
PPIX level in HRECs (PPIX and heme in HRECs): buildup of FECH substrate PPIX
heme level in HRECs (PPIX and heme in HRECs): decrease in heme

CCCc1cc(=O)n2nc(CNc3ccc(C)cc3)nc2[nH]1 [5c, 5-Propyl-2-((p-tolylamino)methyl)-[1,2,4]triazolo[1,5-a]pyrimidin-7(4H)-one]
HREC tube formation (HRECs [4]): blocked tube formation of HRECs
HREC proliferation (antiproliferative effect) [5]: anti-proliferative
IC50 value (range in words) (recombinant FECH [9]; [17]): high nanomolar range

CCCc1cc(=O)n2nc(CNc3ccc(Cl)cc3)nc2[nH]1 [5f, 2-(((4-Chlorophenyl)amino)methyl)-5-propyl-[1,2,4]triazolo[1,5-a]pyrimidin-7(4H)-one]
inhibitory activity against recombinant FECH (recombinant FECH [9]): potent FECH inhibitors

CCCc1cc(=O)n2nc(CNc3ccc(F)c(Cl)c3)nc2[nH]1 [5i, 2-(((3-Chloro-4-fluorophenyl)amino)methyl)-5-propyl-[1,2,4]triazolo[1,5-a]pyrimidin-7(4H)-one]
HREC proliferation (antiproliferative effect) [5]: did not affect HREC proliferation
inhibitory activity against recombinant FECH (recombinant FECH [9]): strongest inhibitory activity

CCCc1cc(=O)n2nc(CNc3ccc(F)c(F)c3)nc2[nH]1 [5k, 2-(((3,4-Difluorophenyl)amino)methyl)-5-propyl-[1,2,4]triazolo[1,5-a]pyrimidin-7(4H)-one]
HREC proliferation (antiproliferative effect) [5]: did not affect HREC proliferation
inhibitory activity against recombinant FECH (recombinant FECH [9]): strongest inhibitory activity

N-methylprotoporphyrin [NMPP]
proliferation of iCEC2 cells [1]: antiproliferative
inhibition of HREC migration, active concentrations (HRECs [13]): single-digit micromolar concentrations
GI50 [14]: 30 µM
FECH activity inhibition (recombinant FECH [9]; 10 μM, positive control in the screen): completely inhibited
IC50 (recombinant FECH [9]; [17]): 0.45 µM
inhibition of HREC tube formation, active concentrations (HRECs [15]): single-digit micromolar concentrations
proliferation of ARPE19 cells (ARPE19 cells [16]): did not block proliferation
